What was measured:
[1] = species on record: Rattus norvegicus; test: Effect on growth and morphogenesis of organogenesis-staged rat embryo at 5 ug/mL after 45 hrs relative to control; format: functional
How it was run: (§1)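 Time-pregnant rats were euthanized with CO2 on gestation day 9. Embryos were dissected on day 9.5 at stages 11a-11c and cultured in 2.0 mL rat serum plus 0.5 mL Waymouth's MB 752/1 with penicillin-streptomycin. Test material in EtOH-DMSO (1:1) was added at culture start, with a solvent control. Growth, development score and major malformations were assessed after 45 h; controls were pooled across experiments.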

[2] = Binding affinity to nicotinic receptor
[3] = Teratogenic activity in rat embryo assessed as incidence of major malformation at 250 ug/mL after 45 hrs relative to control; format: toxicity; how it was run: as §1
[4] = Teratogenic activity in rat embryo assessed as incidence of major malformation at 80 ug/mL after 45 hrs relative to control; format: toxicity; how it was run: as §1
[5] = Teratogenic activity in rat embryo assessed as incidence of major malformation at 20 ug/mL after 45 hrs relative to control; format: toxicity; how it was run: as §1
[6] = Teratogenic activity in rat embryo assessed as incidence of major malformation at 50 ug/mL after 45 hrs relative to control; format: toxicity; how it was run: as §1
[7] = species on record: Rattus norvegicus; test: Effect on growth and morphogenesis of organogenesis-staged rat embryo at 80 ug/mL after 45 hrs relative to control; format: functional; how it was run: as §1
[8] = species on record: Rattus norvegicus; test: Effect on growth and morphogenesis of organogenesis-staged rat embryo at 20 ug/mL after 45 hrs relative to control; format: functional; how it was run: as §1
[9] = species on record: Rattus norvegicus; test: Effect on growth and morphogenesis of organogenesis-staged rat embryo at 250 ug/mL after 45 hrs relative to control; format: functional; how it was run: as §1
[10] = Teratogenic activity in rat embryo assessed as incidence of major malformation at 5 ug/mL after 45 hrs relative to control; format: toxicity; how it was run: as §1
[11] = Binding affinity to muscarinic acetylcholine receptor
[12] = species on record: Rattus norvegicus; test: Effect on growth and morphogenesis of organogenesis-staged rat embryo at 1.25 ug/mL after 45 hrs relative to control; format: functional
How it was run: (§2)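 Rat whole embryo culture: gestation day 9.5 embryos (stages 11a-11c) dissected from time-pregnant dams. Medium was 2.0 mL rat serum plus 0.5 mL Waymouth's MB 752/1 with penicillin-streptomycin. Test material was dissolved in EtOH-DMSO (1:1) and added at the start of culture; the solvent served as control. After 45 h, a developmental score was assigned and major malformations recorded. Controls were pooled across experiments.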

[13] = Teratogenic activity in rat embryo assessed as incidence of major malformation at 1.25 ug/mL after 45 hrs relative to control; format: toxicity; how it was run: as §1
[14] = Embryotoxicity in rat embryo at 250 ug/mL; format: toxicity; how it was run: as §1
[15] = Embryotoxicity in rat embryo at 5 ug/mL; format: toxicity; how it was run: as §1
[16] = Embryotoxicity in rat embryo at 80 ug/mL; format: toxicity; how it was run: as §1
[17] = Embryotoxicity in rat embryo at 20 ug/mL; format: toxicity; how it was run: as §1
[18] = species on record: Rattus norvegicus; test: Effect on growth and morphogenesis of organogenesis-staged rat embryo at 0.1 ug/mL after 45 hrs relative to control; format: functional; how it was run: as §2

Compound	Activity [1] [%]	IC50 [2] [µM]	Activity [3]	Activity [4]	Activity [5]	Activity [6] [%]	Activity [7] [%]	Activity [8] [%]	Activity [9] [%]	Activity [10]	IC50 [11] [µM]	Activity [12] [%]	Activity [13]	Activity [14]	Activity [15]	Activity [16]	Activity [17]	Activity [18] [%]
CN1C[C@@H]2C[C@H](C1)c1cccc(=O)n1C2	29	0.05	22.9%	24%	29.8%	26.2												
O=C1CCC[C@@H]2[C@@H]3C[C@H](CN12)[C@H]1CCCCN1C3	29.5						30.5	29.2										
O=c1cccc2n1C[C@H]1C[C@@H]2CN2CCCC[C@H]12 [ANAGYRINE]	28.2	2100	Active	Not Active	Not Active		28.2	26.5	15.5	Not Active	132							
COc1ccc2c(c1O)-c1c(O)c(OC)cc3c1[C@H](C2)[N+](C)(C)CC3 [MAGNOFLORINE]	29			Not Active	Not Active		28.2	27.8		Not Active		28.2	Not Active					
COc1ccc2c(=O)oc3c(OC)cc(CCN(C)C)c4c(=O)oc1c2c34 [TASPINE]										Not Active		27.7	Not Active	Toxic	Toxic	Toxic	Toxic	27.6
CN1CCCCC1CC(=O)c1ccc(O)cc1 (stereo not given) [THALICHROIDINE]	30.8				Not Active		29.2	29.5		Not Active								

— ChEMBL document CHEMBL1158682, “Detecting potential teratogenic alkaloids from blue cohosh rhizomes using an in vitro rat embryo culture” (J Nat Prod, 1999)
